≈ marks a conversion by molar mass, not a printed value. Some results are limits rather than exact numbers.

Assay type in all cases: functional
In one experiment the test system is Staphylococcus aureus. The experiment is described as follows: Antibacterial activity against Staphylococcus aureus ATCC 25293 after 18 hrs by […]. As to conditions: ATCC 25923, 18 h, in the assay text read “ATCC 25923” for “ATCC 25293”. The essentials: (§1)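 Compounds were first screened by agar diffusion, with filter-paper disks of ampicillin (10 μg), oxolinic acid (2 μg) or oxytetracycline (30 μg) as positive controls. For MICs, strains were grown in Müller-Hinton broth to early stationary phase and diluted to OD600 = 0.005. Compound dilutions were added in DMSO (final 10%). Growth was read at OD620 after 18 h at 37 C, in duplicate with two independent cultures.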
For orientation: In agar diffusion tests the substance spreads into inoculated agar from a disc or well.

The test system of another experiment is Escherichia coli. The experiment is described as follows: Antibacterial activity against Escherichia coli ATCC 25922 after 18 hrs by […]. As to conditions: ATCC 25922, 18 h. The essentials:
as §1

A further experiment deals with Vibrio parahaemolyticus. Briefly: Antibacterial activity against Vibrio parahaemolyticus NCTC 10441 after 18 hrs by […]. To be noted: NCTC 10441, 18 h. In outline:
as §1

For another experiment, the system named is Listeria monocytogenes. Briefly: Antibacterial activity against Listeria monocytogenes ATCC 19115 after 18 hrs by […]. As to conditions: ATCC 19115, 18 h. The essentials: as §1
A further experiment has as its system Bacillus subtilis. Briefly: Antibacterial activity against Bacillus subtilis NCTC 2116 after 18 hrs by […]. To be noted: NCTC 2116, 18 h. In outline: as §1

Usually MIC stands for the smallest concentration in the dilution series that meets the test's criterion for growth inhibition. A low value points to a more susceptible organism. `CC/C=C/[C@H]1C/C=C/C=C\[C@H](O)C[C@@H](O)[C@@H](C)/C=C/C[C@@H](C)/C=C/C=C(C)/C=C/C(=O)O1` [CHAXALACTIN A]: the MIC was 0.4 µg/mL (≈ 0.908 µM) against Staphylococcus aureus; more than 20 µg/mL in the experiment with Escherichia coli; 12.5 µg/mL (≈ 28.4 µM) in the experiment on Vibrio parahaemolyticus; 6.3 µg/mL (≈ 14.3 µM) with Listeria monocytogenes; 3.1 µg/mL (≈ 7.04 µM) against Bacillus subtilis.

On to `CC/C=C/[C@H]1C/C=C/C=C\[C@H](O)[C@@H](O)[C@@H](O)[C@@H](C)/C=C/C[C@@H](C)/C=C/C=C(C)/C=C/C(=O)O1` [CHAXALACTIN B], for which the MIC in the experiment on Staphylococcus aureus is 0.2 µg/mL (≈ 0.438 µM); with Escherichia coli, more than 20 µg/mL; in the experiment with Vibrio parahaemolyticus it was 20 µg/mL (≈ 43.8 µM); in the experiment with Listeria monocytogenes, 5 µg/mL (≈ 10.9 µM); with Bacillus subtilis it was 5 µg/mL (≈ 10.9 µM).

For the compound `CC/C=C/[C@H]1C/C=C/C=C\[C@H](OC)[C@@H](O)[C@@H](O)[C@@H](C)/C=C/C[C@@H](C)/C=C/C=C(C)/C=C/C(=O)O1` [CHAXALACTIN C], the MIC against Staphylococcus aureus is 0.8 µg/mL (≈ 1.7 µM); in the experiment on Escherichia coli it was more than 20 µg/mL; with Vibrio parahaemolyticus it was 12.5 µg/mL (≈ 26.6 µM); in the experiment on Listeria monocytogenes, 6.3 µg/mL (≈ 13.4 µM); against Bacillus subtilis, 6.3 µg/mL (≈ 13.4 µM).
